Source: PubChem (several laboratories)
This is a sample that favours compounds with a hit; in the whole collection about 5.2% have one here.
M1 antagonist = M1 muscarinic receptor (rat) antagonism. CHO-M1 cells, Fluo-4 calcium, ACh EC80 antagonist mode; active compounds read low. P08482. B-score at 10 µM. 64,000 compounds, 3.4% hits. AID 628;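 active means calcium fluorescence response, raw or row-and-column corrected B-score, differing from the plate sample mean either way at a set confidence level, mostly lower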
Target sequence (P08482 whole entry, looked up): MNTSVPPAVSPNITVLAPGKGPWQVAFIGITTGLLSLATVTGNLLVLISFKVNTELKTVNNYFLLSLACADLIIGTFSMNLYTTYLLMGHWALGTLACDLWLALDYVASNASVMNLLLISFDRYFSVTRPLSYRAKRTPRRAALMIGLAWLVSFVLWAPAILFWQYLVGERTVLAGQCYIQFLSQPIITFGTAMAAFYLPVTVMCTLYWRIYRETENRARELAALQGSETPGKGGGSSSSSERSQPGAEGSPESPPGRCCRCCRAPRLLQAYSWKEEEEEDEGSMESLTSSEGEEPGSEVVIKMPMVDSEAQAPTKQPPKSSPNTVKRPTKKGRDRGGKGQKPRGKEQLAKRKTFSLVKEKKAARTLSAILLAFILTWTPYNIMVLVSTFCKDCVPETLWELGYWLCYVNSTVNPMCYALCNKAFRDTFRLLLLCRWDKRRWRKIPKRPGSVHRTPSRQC
tolC growth inh = growth inhibitors of E. coli BW25113 tolC mutant. growth inhibition, % at 10 µM (by protocol). 65,000 compounds, 2.2% hits. OD615;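 active means growth inhibition at or above a cutoff equal to the mean over every tested compound plus 3 SD, cut at about 60% in these data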;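 further: growth measured after 20 h incubation at 37 °C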
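Material: E. coli BW25113 ΔtolC::kan, tolC deletion mutant strain. Measure: percent growth inhibition. Schedule: 37 °C, 20 h exposure. Doses: single-point testing at 10 µM. Signal: A615 absorbance measurement. Buffer or medium: kanamycin-containing LB broth (50 µg/mL).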
Ecoli WT expand = E. coli BW25113 growth inhibition, expanded screen; OD600 absorbance; growth inhibition, % at 100 µM; 98,000 compounds, 0.15% hits; AID 710;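 active means growth inhibition above about 50% at one test dose, limit read from the data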;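 further: growth measured after 20 h incubation at 37 °C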
WNV protease inh = inhibitors of West Nile virus NS2B-NS3 protease; AID 577; WNV NS2B-NS3 protease, fluorogenic substrate Ex360/Em465; active compounds read low; 65,000 compounds, 0.18% hits; P06935; z-score (test concentration not listed); in the data active means z-score below about -3
M1 ag = activates the M1 muscarinic receptor. CHO-M1 cells, Fluo-4 calcium fluorescence, agonist mode; active compounds read high. B-score at 10 µM. 64,000 compounds, 3% hits;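 active means fluorescence rise, raw or as B-score row- and column-corrected plate score, outside the 99.7% band of its plate's samples, either direction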
AP complement = alternative pathway complement inhibition, orthogonal assay; inhibition, % at 5 µM; 62,000 compounds, 0.08% hits; Human serum alternative complement pathway, LPS-coated ELISA, C3 deposition; tested in compound mixtures;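 active means inhibition above 30% in each of the two pooled mixtures holding the compound, so the lower value exceeds 30%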;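 further: 0% = serum in Mg-EGTA without compound and 100% = EDTA serum blank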
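Medium: diluted human serum in Mg2+-EGTA GVB++. Assay system: human serum complement alternative pathway, C3 deposition onto LPS. Also added: Plate-bound LPS. Technique: Anti-C3 ELISA, OD 450 nm. Measure: percent inhibition. Incubation: 1 h at 37 °C. Dosing: 5 µM each compound, pools of ten, 50 µM per pool.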
Active calls of the source: *; . = not tested or not shown.

SMILES | M1 antagonist | tolC growth inh | Ecoli WT expand | WNV protease inh | M1 ag | AP complement
CCC1(C)C2(C#N)C(N)=NC(OC)(OC)C12C#N (stereo not given) | 0.41 | -8 | -8 | -0.19 | -0.3 | 32*
c1ccc(CCc2ccccc2-c2nc(-c3cccnc3)no2)cc1 | 0.39 | 73* | -12 | -0.15 | -0.087 | -14
O=C(NC1(C(F)(F)F)NC(=O)N(CC2CCCCC2)C1=O)c1ccco1 (stereo not given) | 0.006 | 9 | 8 | -0.98 | -1.2 | -3
O=C(N1CCN(c2ccccn2)CC1)N1c2ccccc2Sc2ccccc21 | -1.5 | 62* | -2 | -0.43 | 0.28 | 13
O=S(=O)(Nc1nc2ccccc2s1)c1ccc(Br)s1 | -0.98 | 76* | 11 | -0.45 | -1.1 | 17
CC1=C(C(=O)OCC(C)C)C(c2cc3c(cc2Br)OCO3)NC(=O)N1C (stereo not given) | 0.63 | 66* | 6 | -1.1 | 1.5 | 10
Cn1c(=O)c2c(nc(CN3CCN(C(=O)c4ccco4)CC3)n2CCCc2ccccc2)n(C)c1=O | -0.18 | 8 | -3 | 0.54 | 0.68 | 14
Cc1ccc2[nH]c(=O)c(C(c3nnnn3C3CCCC3)N(Cc3cccnc3)Cc3ccco3)cc2c1 (stereo not given) | -0.0073 | 63* | -12 | -0.72 | 0.82 | -6
COC(=O)COc1ccc2c(-c3ccc(OC)cc3)cc(=O)oc2c1 | . | . | -12 | . | . | .
N#Cc1c(/N=C/c2ccco2)oc(-c2ccccc2)c1-c1ccccc1 | -0.052 | 77* | -4 | -1.1 | 1.2 | 1
CCOC(=O)c1c(C)n(C)c2ccc(OCC(O)Cn3nc(C)c(Br)c3C)cc12 (stereo not given) | -0.48 | 88* | . | 0.98 | 1.3 | .
CN(Cc1ccccc1)Cc1nc2c(c(=O)n(C)c(=O)n2C)n1CCCc1ccccc1 | -0.2 | 100* | -17 | 0.89 | -0.02 | .
N#Cc1cc2c(nc1SCC(=O)O)CCCC2 | . | . | -3 | . | . | .
Cc1ccc(OC(=O)C(F)(F)F)c2c1NCCC2 | 0.47 | -4 | -2 | -0.56 | 0.098 | 35*
CCC(C)NC(=O)C1c2ccccc2C(=O)N(c2ccc(OC)cc2)C1c1ccc(OC)cc1 (stereo not given) | . | . | -7 | . | . | .
C=CCn1c(SCC(O)Cn2c3ccccc3c3ccccc32)nnc1-c1ccco1 (stereo not given) | 1.3 | 81* | -22 | 0.48 | -0.32 | -3
CSc1ncccc1-c1nc2ccccc2[nH]1 | . | . | 4 | . | . | .
COc1ccc(C2CC(=O)C(C=NCCN3CCNCC3)=C(O)C2)cc1OC (stereo not given) | -1 | -4 | -19 | -0.28 | -1.8 | 1
Cn1c(=O)[nH]c(=O)c2c1nc(N1CCCCC1)n2CCCSc1nc2ccccc2s1 | 0.077 | . | -3 | -0.17 | 0.53 | .
Cc1ccc(O)c(-c2cc(-c3cccc(F)c3)n[nH]2)c1 | . | . | 26 | . | . | .
c1csc(-c2noc(COc3ccc4c(c3)CCCC4)n2)c1 | -0.54 | 61* | 5 | -1.1 | -0.73 | 17
CCc1cc(-c2[nH]ncc2-c2ccc3c(c2)OCO3)c(O)cc1O | -0.0031 | 100* | . | -0.68 | 3.2 | -14
CNC(=S)N1CCN(c2c(F)cc3c(=O)c(C(=O)O)cn(C4CC4)c3c2OC)CC1C (stereo not given) | . | . | 100* | . | . | .
Cc1cc(NC(=O)Cn2nnc3sc4c(c3c2=O)CCC(C(C)(C)C)C4)no1 (stereo not given) | 0.023 | 76* | 1 | 0.26 | -0.18 | 9
CCC(NC(=O)Nc1cc(OC)c(OC)c(OC)c1)(C(F)(F)F)C(F)(F)F | 2.4* | 5 | 7 | -0.45 | 0.016 | 3
SMILES | M1 antagonist | tolC growth inh | Ecoli WT expand | WNV protease inh | M1 ag | AP complement
COc1ccc(Oc2c(C)oc3c(CN4CCOCC4)c(O)ccc3c2=O)cc1 | . | . | -1 | . | . | .
O=C(CSc1ncn[nH]1)Nc1ccccc1Sc1ccc(Cl)cc1 | . | . | 2 | . | . | .
CN1CCN(c2c(F)cc3c(=O)c(C(=O)O)cn4c3c2SCC4)CC1 | 0.59 | 100* | 100* | 1.5 | -0.6 | 13
CC(=Nc1ccc(C)cc1)c1sc2ccccc2c1O | . | . | -8 | . | . | .
Cc1ccc(S(=O)(=O)N2CCSC2)cc1C | . | . | -2 | . | . | .
Cc1ccc(C)n1-n1cnc2sc3c(c2c1=O)CCCCC3 | . | . | 2 | . | . | .
CC1CCC2C(C1)c1sc(=O)[nH]c1SC2(C)C (stereo not given) | 0.44 | 63* | 14 | -0.08 | 0.78 | 6
O=c1cc(-c2ccccc2)c2ccc(O)c(CN3CCCCC3)c2o1 | -0.7 | 23 | 0 | -1.9 | -1.3 | 19
COc1ccc(-c2cc(-c3ccccc3O)[nH]n2)cc1OC | -0.92 | 46 | -5 | -0.64 | 1.1 | 12
COc1ccc(NC(=O)c2ccco2)cc1NC(=O)c1ccc(C)cc1 | -0.29 | -19 | -2 | -0.97 | 0.23 | 1
CCCC(c1nnnn1C1CCCC1)N1CCN(c2ccccc2F)CC1 (stereo not given) | 0.016 | 5 | -7 | 1.5 | -0.3 | -15
Nc1ccc(S(=O)(=O)Nc2ccccn2)cc1 | -0.016 | 15 | . | -3.1* | 0.035 | 1
COc1ccc(NC(=O)N(CCCN(C)C)Cc2cc3cc(OC)ccc3[nH]c2=O)cc1 | 0.81 | -7 | . | 0.02 | -0.21 | 21
COc1ccc(C(=S)N2CCCC2)cc1C | 1.3 | -3 | -10 | -0.15 | 0.18 | -14
O=C(CN1CCN(S(=O)(=O)c2ccc(F)cc2)CC1)Nc1ccc2c(c1)OCCO2 | -0.15 | 7 | 1 | 0.96 | 0.29 | -6
CN(C1CCCCC1)S(=O)(=O)c1ccc(S(=O)(=O)N2CCN(C(=O)c3ccccc3F)CC2)cc1 | . | . | -1 | . | . | .
COc1ccc(C2C(CC(=O)O)=C(O)C(=O)N2c2ccccc2)cc1 (stereo not given) | 0.32 | -6 | 4 | -0.1 | -0.63 | 8
Cc1cc(C)c(C#N)c(N2CCN(CCOc3ccc(Cl)cc3)CC2)n1 | -1.4 | 100* | 7 | -0.23 | -0.58 | 13
CCOC(=O)c1cnn(-c2ccccc2)c1-n1cccc1C(=O)C(=O)Nc1ccc(OC)cc1 | . | . | -16 | . | . | .
COc1ccc(C(C(O)C(=O)c2c[nH]c3ccccc23)N2CCN(c3ccc(OC)cc3)CC2)cc1 (stereo not given) | 1.1 | 76* | -1 | -0.66 | -2.3 | 16
Cn1c(N)c(C(=O)c2ccccc2)c(=O)n(C)c1=O | . | . | -4 | . | . | .
O=C(Nc1ccc2c(c1)OCCO2)C1CCCN(S(=O)(=O)c2cnc[nH]2)C1 (stereo not given) | 0.3 | -15 | 4 | -0.6 | -0.14 | -3
CC(C)CNC(=O)C1CC(=O)OC12CCCCC2 (stereo not given) | 2.1* | -3 | 1 | 0.99 | 0.92 | 10
CCOC(=O)N1CCc2c(sc(NC(=O)c3ccc(Cl)s3)c2C(N)=O)C1 | -0.042 | 73* | -4 | -0.28 | 5.3* | 23
